Calls of active or inactive are those of the source. The rule behind the calls is not given here.
Tests used:
[1] = Drug metabolism assessed as esterase (unknown origin)-mediated atorvastatin release in pH 7.4 PBS buffer incubated for 3 to 24 hrs by mass spectrometry; assay type: ADME; settings: human
Method in brief: (§1)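 Porcine liver esterase hydrolysis; DMSO stocks 3.5 mM. pH 7.40 route: stock diluted into PBS pH 7.40 containing 0.5 mg/mL esterase, 37 °C, sampled at 0 h, 3 h and 24 h. pH 4.50 route: PBS pH 4.50 at 37 °C for 24 h, pH raised to 7.40 with NaOH, PBS pH 7.40 containing 1.0 mg/mL esterase added, 37 °C one day. Reactions quenched with DCM; DCM layer analysed by mass spectrometry.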

[2] = target: T1, 3-hydroxy-3-methylglutaryl-coenzyme A reductase (Homo sapiens) (UniProt P04035); experiment: Inhibition of HMG CoA reductase in human Hep3G cells assessed as increase in LDL receptor expression at 25 uM incubated for 48 hrs by immunofluorescence method; assay type: cell-based; settings: in the assay text read “Hep3B” for “Hep3G”
T1 sequence (whole entry): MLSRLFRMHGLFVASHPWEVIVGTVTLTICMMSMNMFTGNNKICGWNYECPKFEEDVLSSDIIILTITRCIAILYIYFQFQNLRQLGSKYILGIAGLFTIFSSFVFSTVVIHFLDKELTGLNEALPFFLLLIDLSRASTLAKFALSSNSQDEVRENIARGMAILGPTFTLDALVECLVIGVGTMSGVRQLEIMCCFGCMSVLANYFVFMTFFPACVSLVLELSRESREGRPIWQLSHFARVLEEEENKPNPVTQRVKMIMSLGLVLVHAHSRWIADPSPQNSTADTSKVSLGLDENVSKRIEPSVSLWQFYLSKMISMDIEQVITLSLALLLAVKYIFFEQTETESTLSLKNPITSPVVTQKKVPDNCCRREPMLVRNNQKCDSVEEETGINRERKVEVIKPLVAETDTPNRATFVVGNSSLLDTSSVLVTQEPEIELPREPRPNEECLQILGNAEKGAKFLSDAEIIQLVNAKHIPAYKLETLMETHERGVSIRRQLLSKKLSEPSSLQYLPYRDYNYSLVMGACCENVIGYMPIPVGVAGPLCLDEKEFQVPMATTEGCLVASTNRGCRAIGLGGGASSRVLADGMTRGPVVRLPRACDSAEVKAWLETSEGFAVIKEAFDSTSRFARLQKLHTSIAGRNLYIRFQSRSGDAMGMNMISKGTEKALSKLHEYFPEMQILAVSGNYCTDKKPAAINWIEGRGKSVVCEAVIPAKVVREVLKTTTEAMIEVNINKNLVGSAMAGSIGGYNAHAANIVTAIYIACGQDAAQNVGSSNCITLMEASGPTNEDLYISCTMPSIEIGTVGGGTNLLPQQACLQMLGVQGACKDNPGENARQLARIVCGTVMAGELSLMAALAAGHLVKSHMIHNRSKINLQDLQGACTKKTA
Method in brief: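 Hep3B cells seeded 2×10^5 cells/cm2 and treated 24 h later at 25 μM final (from 10 mM stocks) for 48 h. Harvested cells were stained with anti-LDL receptor primary (1/100, 30 min RT), then goat anti-mouse IgG (1/2000, 30 min RT, dark), and analysed by flow cytometry. Triplicate; two-tailed t test.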

[3] = Drug uptake in human Hep3B cells assessed as ASGPR-mediated cellular uptake at 90 uM incubated for 3 hrs by UV spectrum and mass spectroscopic method relative to atorvastatin; assay type: ADME, cell-based
Method in brief: (§2)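 Hep3B cells in EMEM/10% FBS, 37 °C, 5% CO2, seeded 1×10^4 cells/cm2. After 24 h, compound was added from 18 mM stocks to a final 90 μM, with or without 90 mM GalNac co-added, for 3 h. Cells were rinsed, trypsinised and pelleted, then extracted with methanol/DCM. Supernatant was read by UV and mass spectra, and amounts were taken from standard curves.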

[4] = Drug uptake in human Hep3B cells assessed as ASGPR-mediated cellular uptake at 90 uM incubated for 3 hrs in presence of 90 mM GalNac by UV spectrum and mass spectroscopic method relative to atorvastatin; assay type: ADME, cell-based; method in brief: as §2
[5] = target: T1, 3-hydroxy-3-methylglutaryl-coenzyme A reductase (Homo sapiens); experiment: Inhibition of HMG CoA reductase (unknown origin) in pH 4.5 PBS in presence of NADPH incubated for 10 mins
Method in brief: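 Commercial HMG-CoA reductase kit, run on conjugates first hydrolysed as in the esterase procedure (pH 7.40 esterase, or pH 4.50 then pH 7.40 esterase). Absorbance at 340 nm was read kinetically for 10 min. Activity was computed from ΔA340/min (sample minus blank) using NADPH ε 6.22 mM⁻¹cm⁻¹ ×2, 0.6 mg/mL enzyme, 12×10^-3 mL enzyme, 0.2 mL total volume and 0.55 cm path.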

[6] = Drug metabolism assessed as esterase (unknown origin)-mediated atorvastatin release in pH 4.5 PBS buffer incubated for 3 to 24 hrs by mass spectrometry; assay type: ADME; settings: human; method in brief: as §1
[7] = target: T1, 3-hydroxy-3-methylglutaryl-coenzyme A reductase (Homo sapiens); experiment: Inhibition of HMG CoA reductase (unknown origin) using hydrolyzed product of compound in presence of NADPH incubated for 24 hrs in pH 4.5 PBS followed by incubation in pH 7.4 for 24 hrs in presence of esterase

| Drug metabolism [1] | inhibition [2] | fold change (FC) [3] | Drug uptake [4] | inhibition [5] | Drug metabolism [6] | inhibition [7] | SMILES |
| --- | --- | --- | --- | --- | --- | --- | --- |
| Metabolite_Notdetected | Active | 5.1 | Not Active | inactive | Metabolite_Detected | inactive | CC(=O)N[C@H]1[C@H](OCCn2cc(COC(=O)C[C@H]3C[C@@H](CCn4c(-c5ccc(F)cc5)c(-c5ccccc5)c(C(=O)Nc5ccccc5)c4C(C)C)OC(C)(C)O3)nn2)O[C@H](CO)[C@H](O)[C@@H]1O |
| – | Active | – | – | Active | – | – | CC(C)c1c(C(=O)Nc2ccccc2)c(-c2ccccc2)c(-c2ccc(F)cc2)n1CC[C@@H](O)C[C@@H](O)CC(=O)O |
| Metabolite_Detected | Active | 1.4 | Not Active | inactive | – | inactive | CC(=O)N[C@H]1[C@H](OCCn2cc(COC(=O)C[C@H](O)C[C@H](O)CCn3c(-c4ccc(F)cc4)c(-c4ccccc4)c(C(=O)Nc4ccccc4)c3C(C)C)nn2)O[C@H](CO)[C@H](O)[C@@H]1O |

Source: ChEMBL document CHEMBL4390698, “Targeted delivery of atorvastatin via asialoglycoprotein receptor (ASGPR)” (Bioorg Med Chem, 2019)
